Test results taken from ChEMBL document CHEMBL4043311, “Developing Equipotent Teixobactin Analogues against Drug-Resistant Bacteria and Discovering a Hydrophobic Interaction between Lipid II and Teixobactin” (J Med Chem, 2018).
Values after ≈ are worked out from the molar mass of the structure shown. Active and inactive are the calls of the source. The calls are words filed in the database; no cut-off is given here.

How the values were obtained:
[1] = test system: Staphylococcus aureus; experiment: Antibacterial activity against methicillin-resistant Staphylococcus aureus BAA-1695 after 20 hrs by broth microdilution method; format: functional; conditions: BAA-1695, 20 h
In short: (§1)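 Broth microdilution per CLSI in cation-adjusted Mueller-Hinton broth with 0.002% polysorbate 80. Analogues were made up as 10 mg/mL DMSO stocks, then diluted in MHB. Inoculum approx. 5×10^5 cells/mL. Incubated 20 h at 37°C; MIC taken as the lowest concentration with no visible growth. Run three times.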

[2] = test system: Staphylococcus aureus; experiment: Antibacterial activity against methicillin-sensitive Staphylococcus aureus TH 4806 after 20 hrs by broth microdilution method; format: functional; conditions: TH 4806, 20 h; in short: as §1
[3] = test system: Enterococcus faecalis; experiment: Antibacterial activity against […] Enterococcus faecalis ATCC 29212 after 20 hrs by broth microdilution method; format: functional; conditions: ATCC 29212, 20 h; in short: as §1
[4] = test system: Streptococcus pneumoniae; experiment: Antibacterial activity against Streptococcus pneumoniae D39 after 20 hrs by broth microdilution method; format: functional; conditions: D39, 20 h
In short: (§2)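 CLSI broth microdilution in cation-adjusted Mueller-Hinton broth with 3% lysed horse blood for streptococci and 0.002% polysorbate 80. Compounds taken from 10 mg/mL DMSO stocks and diluted in broth. Inoculum about 5×10^5 cells/mL. After 20 h at 37 °C, MIC read as lowest concentration with no visible growth. Done three times.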

[5] = test system: Streptococcus pyogenes; experiment: Antibacterial activity against Streptococcus pyogenes ATCC 19615 after 20 hrs by broth microdilution method; format: functional; conditions: ATCC 19615, 20 h; in short: as §2
[6] = test system: Staphylococcus aureus; experiment: Antibacterial activity against Staphylococcus aureus ATCC 29213 at lipid 2/test compound molar ratio 2 preincubated with lipid 2 for 30 mins followed by bacterial inoculation measured after overnight incubation; format: functional
In short: (§3)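 Test agent at 4x or 8x its broth MIC mixed with lipid II or C55-P (2x or 0.5x molar excess over compound) in MHII broth with 0.05% tween-80, 30 min at rt; exponential S. aureus ATCC 29213 then added to final OD600 0.001. Overnight at 37 °C; growth judged by eye and plate-reader absorbance. Run two or three times.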

[7] = test system: Staphylococcus aureus; experiment: Antibacterial activity against Staphylococcus aureus ATCC 29213 at undecaprenyl-phosphate/test compound molar ratio 0.5 to 2 preincubated with undecaprenyl-phosphate for 30 mins followed by bacterial inoculation measured after overnight incubation; format: functional; in short: as §3
[8] = Binding affinity to undecaprenyl-phosphate at 1 to 4 nmol after 30 mins by TLC method
In short: (§4)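 Lipid II or C55-P (1 nmol) incubated with 1, 2, 3 or 4 nmol compound in 50 mM Tris/HCl pH 7.5, 30 min at rt. Extracted twice with pyridinium acetate (6 M, pH 4.2)/butanol (1:2), then washed with butanol-saturated water. Organic phase run on silica TLC in chloroform/methanol/water/ammonia (88:48:10:1) and stained with phosphomolybdic acid; loss of lipid band scored. Done twice.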

[9] = Binding affinity to lipid 2 at 4 nmol after 30 mins by TLC method; in short: as §4
[10] = Binding affinity to Bacillus subtilis UDP-MurNAc-L-Ala-gamma-DGlu-meso-Dap-D-Ala-D-Ala by ITC method
In short: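 Park's nucleotide was isolated from Bacillus subtilis. ITC run at 25 °C in DMSO:H2O (85:15). The lipid II analogue (0.375 mM) was titrated into 0.025 mM test compound.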

[11] = test system: Streptococcus pneumoniae; experiment: Antibacterial activity against Streptococcus pneumoniae D39 infected in C57BL/6J mouse at 1 x 10^4 cfu/mouse assessed as mouse survival rate at 1 to 5 mg/kg, iv administered 1 hr post infection measured after 48 hrs relative to control; format: functional
In short: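 C57BL/6J female mice, 6-8 weeks, infected i.p. with 0.2 mL S. pneumoniae D39 suspension (1×10^4 c.f.u. per mouse), an inoculum giving at least 90% mortality within 48 h; 6 per group. Single i.v. dose 1 h post-infection at 5, 2 or 1 mg per kg in PBS:Cremophor-EL:DMSO (94:5:1); vehicle and vancomycin (5 mg per kg) controls. Survival scored at 48 h; log-rank test.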

[12] = test system: Streptococcus pneumoniae; experiment: Antibacterial activity against Streptococcus pneumoniae D39 infected in C57BL/6J mouse at 5 x 10^4 cfu/mouse assessed as reduction of bacterial burden in blood at 1 to 5 mg/kg, iv administered 1 hr post infection measured after 12 to 22 hrs relative to control; format: functional
In short: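 Female C57BL/6J mice, 6-8 weeks, 4 per group, given 0.2 mL S. pneumoniae D39 i.p. (5×10^4 c.f.u. per mouse). At 1 h post-infection a single i.v. dose of 5 or 1 mg/kg was given in PBS:Cremophor-EL:DMSO (94:5:1). Vehicle and vancomycin 5 mg/kg groups were included. Blood c.f.u. counted at 12, 18 and 22 h.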

[13] = test system: Staphylococcus aureus; experiment: Antibacterial activity against Staphylococcus aureus ATCC 29213 at lipid 2/test compound molar ratio 0.5 preincubated with lipid 2 for 30 mins followed by bacterial inoculation measured after overnight incubation; format: functional; in short: as §3

Structure (SMILES): CC[C@@H](C)[C@@H](NC(=O)[C@@H](CCC(N)=O)NC(=O)[C@H](CO)NC(=O)[C@@H](NC(=O)[C@H](N)Cc1ccc(-c2ccccc2)cc1)[C@@H](C)CC)C(=O)N[C@H](C(=O)N[C@@H](CO)C(=O)N[C@H]1C(=O)N[C@@H](C)C(=O)N[C@@H](CCCCN)C(=O)N[C@@H]([C@@H](C)CC)C(=O)O[C@H]1C)[C@@H](C)CC
- MIC [1]: 0.5 µg/mL (≈ 0.391 µM)
- MIC [2]: 0.5 µg/mL (≈ 0.391 µM)
- MIC [3]: 0.5 µg/mL (≈ 0.391 µM)
- MIC [4]: < 0.032 µg/mL
- MIC [5]: < 0.25 µg/mL
- Activity [6]: inactive
- Activity [7]: Active
- Activity [8]: inactive
- Activity [9]: inactive
- Kd [10]: 23 µM
- Survival [11]: 100%
- Activity [12]: 6 deltalog10CFU/ml
- Activity [13]: Active
